Compound activity deposited in PubChem by several laboratories.
Mdm2-MdmX inh = inhibitors of human Mdm2/MdmX interaction. 330,000 tested, 3% active. AID 485346. SaOS-2 split-luciferase Mdm2/MdmX complementation, luminescence. inhibition, % at 8 µM. O15151+Q00987;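 active = inhibition of at least 50% at 8 µM in the primary screen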
Beta apoptosis = blocks beta cell apoptosis; INS-1E cytokine-induced death, ATP luminescence, 48 h; percent of positive-control rescue, neutral wells zero; protection from apoptosis, % (test concentration not listed); 300,000 tested, 0.8% active; AID 435005;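 active = Every replicate reaches about 75%, or at least half do and their mean reaches it too, limit read from the data; inconclusive = At least half of replicates reach the limit but their mean does not; inactive = Under half of replicates reach the limit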;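 note: 0% = cytokine-treated negative control wells and 100% = positive control rescue; higher means more ATP so stronger rescue from cytokine killing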
CHOP UPR activ = activators of apoptotic arm of unfolded protein response (CHOP); activation, % at 10 µM; CHO-CHOP luciferase reporter, UPR activation, luminescence; percent of tunicamycin response over DMSO baseline; AID 449763; 330,000 tested, 0.34% active;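 active = at 10 µM dose, activation of 40% or more, normalized to positive control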;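 note: 100% = tunicamycin at 10 µg/mL and 0% = DMSO alone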
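measured by = luciferase luminescence | assay system = CHO-CHOP cells, stable luciferase reporter of PERK-eIF2a-CHOP signalling | amount = 500 reporter cells seeded per well | timing = 6 h compound exposure at 37 °C after overnight seeding | controls = positive tunicamycin 10 µg/mL, negative DMSO alone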
CSC inhib = blocks cancer stem cells; cancer stem cell-like cells viability, luminescence; inhibition, % at 7.5 µM; 300,000 tested, 1.1% active; AID 2717; in the data active = inhibition above about 75%; inconclusive = no clear call, values can overlap the other calls; tested in HMLE shEcad cells
T cruzi inh = T. cruzi replication inhibition | T. cruzi beta-gal in NIH3T3, luminescence, 90 h | inhibition, % (no concentration beside the values) | 300,000 tested, 1.4% active | AID 1885;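 active = mean inhibition across valid replicates above about 55%, limit read from the data; inconclusive = mean below that limit but half or more replicates reach it; inactive = mean below it, under half of replicates reach it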;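 note: signal also drops with host cell toxicity which is not excluded here; 0% = plate median of DMSO wells and 100% = zero luminescence signal; higher percent means less beta-gal luminescence so fewer parasites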
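System: mouse NIH/3T3 fibroblasts infected with β-gal-expressing T. cruzi Tulahuen C4 / Input: NIH/3T3 cells, 5,000 per well / Buffer or medium: Low-serum DMEM with 2% FBS / Probe or stimulus: 5000 reporter trypomastigotes per well / Schedule: ≥90 h infection period, 3 h prior cell attachment / Measured by: GalScreen luminescence, 60 min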
UPR XBP1 act = activators of adaptive arm of unfolded protein response (XBP1); CHO-XBP1 luciferase reporter, IRE1-XBP1 UPR activation, luminescence; percent of tunicamycin response, DMSO as zero; activation, % at 20 µM; 330,000 tested, 0.33% active; AID 463104;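 active = versus positive control, 20 µM dose yields 30% or more activation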;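 note: 100% = tunicamycin at 10 µg/mL and 0% = DMSO only wells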
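Signal: luciferase luminescence; Assay system: CHO-XBP1 luciferase reporter cells; Amount: one thousand reporter cells per well; Dosing: 20 µM single concentration, DMSO 1%; Benchmarks: high control tunicamycin 10 µg/mL final, low control DMSO vehicle only; Schedule: 6 h compound exposure at 37 °C, 5% CO2; Evaluation: percent activation relative to tunicamycin reference.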
Mdm2 MdmX conf = confirmation of human Mdm2/MdmX interaction inhibitors; Mdm2-MdmX binding, luminescent assay; inhibition, % at 8 µM; 10,000 tested, 55% active; shares compounds with Mdm2-MdmX inh; in the data active = inhibition above about 40%
FLuc counter = full-length luciferase inhibition in Mdm2/MdmX counter-screen; shares compounds with Mdm2-MdmX inh; SaOS-2 full-length luciferase counterscreen, luminescence; inhibition, % at 8 µM; 6,200 tested, 77% active;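 active = mean inhibition at 8 µM reaching about 37%, which flags the compound as non-specific, limit read from the data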;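 note: p53-null SaOS-2 cells with luciferase driven by a doxycycline-inducible promoter; compound on cells about two nights before reading with doxycycline added after day one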
* marks the source's active call; other numbers are inactive results. Shown are actives, neighbours in structure and some others; about 5% of the full set was active somewhere.

Cc1ccc(O)c(NC(=S)NC(=O)c2ccc(-c3ccc(Cl)cc3)o2)c1 was read as Mdm2-MdmX inh 51*, Beta apoptosis inconclusive, CHOP UPR activ -1, CSC inhib -2, T cruzi inh -13, UPR XBP1 act -2 and Mdm2 MdmX conf 28.
O=C(OCc1ccc(Br)cc1)c1cnc(Cl)c(Cl)c1 was read as Mdm2-MdmX inh 69*, Beta apoptosis 4, CHOP UPR activ 0, T cruzi inh 17, UPR XBP1 act 6, Mdm2 MdmX conf 48* and FLuc counter 96*.
For CCCN1CCN(CCCNC(=O)c2cc3c(=O)oc4ccc(C)cc4c3s2)CC1 the results were Mdm2-MdmX inh 33, Beta apoptosis 0, CHOP UPR activ 0, CSC inhib -13, T cruzi inh 12 and UPR XBP1 act 0.
Screening CC1CCN(c2ccc3c(c2)S(=O)(=O)c2cccc(C(=O)NC[C@@H]4CCCO4)c2C3=O)CC1 returned Mdm2-MdmX inh 16, Beta apoptosis 20, CHOP UPR activ 0 and UPR XBP1 act 0.
Screening COc1ccc(C(=O)Nc2cc(OC)cc3cccnc23)cc1 returned Mdm2-MdmX inh 4, Beta apoptosis 3, CHOP UPR activ 1, CSC inhib 13, T cruzi inh 30 and UPR XBP1 act 7.
For CCN1CCN(c2ccc(S(=O)(=O)N3CCCCC3)cc2NC(=O)c2ccc([N+](=O)[O-])s2)CC1 the results were Mdm2-MdmX inh 71*, Beta apoptosis 113*, CHOP UPR activ 2, CSC inhib 34, T cruzi inh 55*, UPR XBP1 act -2, Mdm2 MdmX conf 59* and FLuc counter 82*.
`COC(=O)c1c(NC(=O)c2ccc(OC(C)C)cc2)sc2c1CC(C)(C)NC2(C)C` gave Mdm2-MdmX inh 94*, CHOP UPR activ 7, CSC inhib 53, T cruzi inh inconclusive, UPR XBP1 act 25, Mdm2 MdmX conf 77* and FLuc counter 24.
`NS(=O)(=O)c1ccc(CNC(=O)c2cc(-c3ccccn3)nc3ccc(Cl)cc23)cc1` gave Mdm2-MdmX inh 51*, CHOP UPR activ 0, CSC inhib -15, T cruzi inh -16, UPR XBP1 act -2 and Mdm2 MdmX conf 14.
For O=S(=O)(CCc1nc2ccccc2o1)c1ccc2ccccc2c1 the results were Mdm2-MdmX inh -5, Beta apoptosis 2, CHOP UPR activ 0, CSC inhib -9, T cruzi inh -12 and UPR XBP1 act 3.
Screening CC(=O)NC(c1cc(F)c2cccnc2c1O)C1CC1 (stereo not drawn) returned Mdm2-MdmX inh 30, Beta apoptosis 14, CHOP UPR activ 0, CSC inhib 1 and UPR XBP1 act -2.
For Nc1cccc(Nc2ccccc2)c1 the results were Mdm2-MdmX inh 1, CHOP UPR activ 2, CSC inhib 0, T cruzi inh 12 and UPR XBP1 act 5.
